Our source for the Activity, IC50 and inhibition values is ChEMBL document CHEMBL1821673, “Development of β-amino alcohol derivatives that inhibit Toll-like receptor 4 mediated inflammatory response as potential antiseptics” (J Med Chem, 2011).

Active and inactive are the calls of the source. The rule behind the calls is not given here. A value given as a limit tells only on which side of the number the result lay.

One data set deals with Blood. As to the kind of experiment: Cytotoxicity against human whole blood assessed as hemolysis at 1 mM. To be noted: 1000 µM. The data set is classed as tissue-based. The gist of the method:
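Human whole blood anticoagulated with lepirudin, exposed to compound at up to 1 mM; hemolysis checked.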

For data set [1], the target named is T1, Toll-like receptor 4 (Mus musculus, UniProt Q9QUK6).
T1 sequence (Q9QUK6 whole entry): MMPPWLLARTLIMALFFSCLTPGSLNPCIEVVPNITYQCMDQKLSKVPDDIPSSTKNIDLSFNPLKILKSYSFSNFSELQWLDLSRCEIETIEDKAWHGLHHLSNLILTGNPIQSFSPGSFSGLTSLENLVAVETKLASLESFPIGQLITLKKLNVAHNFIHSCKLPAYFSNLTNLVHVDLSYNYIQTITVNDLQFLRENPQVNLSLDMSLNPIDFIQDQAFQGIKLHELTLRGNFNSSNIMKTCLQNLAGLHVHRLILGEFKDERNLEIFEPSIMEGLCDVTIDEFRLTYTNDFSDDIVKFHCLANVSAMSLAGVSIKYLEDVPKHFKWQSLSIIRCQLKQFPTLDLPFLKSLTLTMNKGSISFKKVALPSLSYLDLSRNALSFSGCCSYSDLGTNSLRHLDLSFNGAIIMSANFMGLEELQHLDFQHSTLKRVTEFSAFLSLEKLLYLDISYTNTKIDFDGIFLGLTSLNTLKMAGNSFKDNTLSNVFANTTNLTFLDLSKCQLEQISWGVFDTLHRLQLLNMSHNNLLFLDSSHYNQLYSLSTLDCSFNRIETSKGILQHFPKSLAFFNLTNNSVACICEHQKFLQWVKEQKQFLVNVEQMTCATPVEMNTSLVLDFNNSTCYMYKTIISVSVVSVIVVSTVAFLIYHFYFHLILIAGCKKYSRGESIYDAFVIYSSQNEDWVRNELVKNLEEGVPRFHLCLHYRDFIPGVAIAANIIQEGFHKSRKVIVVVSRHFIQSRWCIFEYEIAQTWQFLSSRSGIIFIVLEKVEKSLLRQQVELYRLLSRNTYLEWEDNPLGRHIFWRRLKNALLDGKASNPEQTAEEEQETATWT
As to the kind of experiment: Inhibition of LPS-induced TLR4 activation in mouse RAW264.7 cells assessed as reduction in NO production after 18 to 24 hrs. The data set is classed as cell-based. In outline:
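RAW264.7 cells, 100,000 per well, grown 24 h in RPMI with 10% FBS, then switched to unsupplemented RPMI. LPS and compound added together, 18–24 h at 37 °C. Medium nitrite measured with 2,3-diaminonaphthalene (ex 365/em 450 nm) against a nitrite standard curve. Quadruplicate; IC50 by a modified Kou-type method.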

For data set [2], the target named is T2, Toll-like receptor 4 (Homo sapiens, UniProt O00206). As to the kind of experiment: Inhibition of LPS-induced TLR4 activation in human whole blood assessed as inhibition of IL-6 release preincubated for 5 to 10 mins. The gist of the method:
(§1)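 Fresh human blood anticoagulated with lepirudin, preincubated with compound 5–10 min at 37 °C, then stimulated with 100 ng/mL ultrapure E. coli 0111:B4 LPS, rotating 2 h at 37 °C. Stopped with EDTA 10 mM final; plasma TNF-α, IL-8 and IL-6 measured by singleplex Bio-plex, expressed as % of LPS without inhibitor. n = 3 or 9, paired two-sided t-test.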

The target in data set [3] is T2, Toll-like receptor 4. As to the kind of experiment: Inhibition of LPS-induced TLR4 activation in human whole blood assessed as inhibition of IL-6 release at 500 uM preincubated for 5 to 10 mins. In outline:
as §1

Data set [4] addresses T2, Toll-like receptor 4. As to the kind of experiment: Inhibition of LPS-induced TLR4 activation in human whole blood assessed as inhibition of IL-8 release at 500 uM preincubated for 5 to 10 mins. In outline: as §1
Data set [5] addresses T2, Toll-like receptor 4. As to the kind of experiment: Inhibition of LPS-induced TLR4 activation in human whole blood assessed as inhibition of TNFalpha release at 500 uM preincubated for 5 to 10 mins. In outline:
as §1

Data set [6] deals with T2, Toll-like receptor 4. As to the kind of experiment: Inhibition of LPS-induced TLR4 activation in human whole blood assessed as inhibition of IL-6 release at 250 uM preincubated for 5 to 10 mins. In outline: as §1
Data set [7] concerns the target T2, Toll-like receptor 4. As to the kind of experiment: Inhibition of LPS-induced TLR4 activation in human whole blood assessed as inhibition of IL-8 release preincubated for 5 to 10 mins. In outline: as §1
Data set [8] has as its target T2, Toll-like receptor 4. As to the kind of experiment: Inhibition of LPS-induced TLR4 activation in human whole blood assessed as inhibition of TNFalpha release preincubated for 5 to 10 mins. The gist of the method:
as §1

In data set [9] the target is Protein kinase C gamma type (Homo sapiens) (UniProt P05129). As to the kind of experiment: Inhibition of PKCgamma at 16 uM by luciferase fragment complementation assay.
In data set [10] the target is RAC-alpha serine/threonine-protein kinase (Homo sapiens) (UniProt P31749). As to the kind of experiment: Inhibition of AKT1 at 16 uM by luciferase fragment complementation assay.
The target of data set [11] is Proto-oncogene tyrosine-protein kinase Src (Homo sapiens) (UniProt P12931). As to the kind of experiment: Inhibition of SRC at 16 uM by luciferase fragment complementation assay.
Data set [12] has as its target Calcium/calmodulin-dependent protein kinase type 1 (Homo sapiens) (UniProt Q14012). As to the kind of experiment: Inhibition of CAMK1 at 16 uM by luciferase fragment complementation assay.
Data set [13] addresses Hepatocyte growth factor receptor (Homo sapiens) (UniProt P08581). As to the kind of experiment: Inhibition of MET at 16 uM by luciferase fragment complementation assay.
For data set [14], the target named is Glycogen synthase kinase-3 alpha (Homo sapiens) (UniProt P49840). As to the kind of experiment: Inhibition of GSK3alpha at 16 uM by luciferase fragment complementation assay.
Glycogen synthase kinase-3 alpha (Homo sapiens), sequence (P49840 2-483 limits assumed): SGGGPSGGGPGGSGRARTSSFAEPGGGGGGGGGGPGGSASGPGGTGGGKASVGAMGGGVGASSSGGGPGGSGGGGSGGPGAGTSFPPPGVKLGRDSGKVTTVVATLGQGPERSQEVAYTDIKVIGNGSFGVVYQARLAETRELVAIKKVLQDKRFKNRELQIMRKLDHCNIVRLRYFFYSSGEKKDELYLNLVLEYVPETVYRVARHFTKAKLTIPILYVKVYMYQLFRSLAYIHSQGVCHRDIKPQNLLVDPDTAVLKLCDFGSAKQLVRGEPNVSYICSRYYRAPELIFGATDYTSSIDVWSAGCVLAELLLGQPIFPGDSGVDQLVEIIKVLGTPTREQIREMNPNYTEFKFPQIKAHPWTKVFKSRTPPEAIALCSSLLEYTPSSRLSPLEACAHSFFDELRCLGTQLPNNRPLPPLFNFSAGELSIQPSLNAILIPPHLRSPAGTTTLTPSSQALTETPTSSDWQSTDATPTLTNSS
Data set [15] deals with Serine/threonine-protein kinase PLK4 (Homo sapiens) (UniProt O00444). As to the kind of experiment: Inhibition of PLK4 at 16 uM by luciferase fragment complementation assay.
Serine/threonine-protein kinase PLK4 (Homo sapiens), sequence (O00444 whole entry, the tested form may be a part): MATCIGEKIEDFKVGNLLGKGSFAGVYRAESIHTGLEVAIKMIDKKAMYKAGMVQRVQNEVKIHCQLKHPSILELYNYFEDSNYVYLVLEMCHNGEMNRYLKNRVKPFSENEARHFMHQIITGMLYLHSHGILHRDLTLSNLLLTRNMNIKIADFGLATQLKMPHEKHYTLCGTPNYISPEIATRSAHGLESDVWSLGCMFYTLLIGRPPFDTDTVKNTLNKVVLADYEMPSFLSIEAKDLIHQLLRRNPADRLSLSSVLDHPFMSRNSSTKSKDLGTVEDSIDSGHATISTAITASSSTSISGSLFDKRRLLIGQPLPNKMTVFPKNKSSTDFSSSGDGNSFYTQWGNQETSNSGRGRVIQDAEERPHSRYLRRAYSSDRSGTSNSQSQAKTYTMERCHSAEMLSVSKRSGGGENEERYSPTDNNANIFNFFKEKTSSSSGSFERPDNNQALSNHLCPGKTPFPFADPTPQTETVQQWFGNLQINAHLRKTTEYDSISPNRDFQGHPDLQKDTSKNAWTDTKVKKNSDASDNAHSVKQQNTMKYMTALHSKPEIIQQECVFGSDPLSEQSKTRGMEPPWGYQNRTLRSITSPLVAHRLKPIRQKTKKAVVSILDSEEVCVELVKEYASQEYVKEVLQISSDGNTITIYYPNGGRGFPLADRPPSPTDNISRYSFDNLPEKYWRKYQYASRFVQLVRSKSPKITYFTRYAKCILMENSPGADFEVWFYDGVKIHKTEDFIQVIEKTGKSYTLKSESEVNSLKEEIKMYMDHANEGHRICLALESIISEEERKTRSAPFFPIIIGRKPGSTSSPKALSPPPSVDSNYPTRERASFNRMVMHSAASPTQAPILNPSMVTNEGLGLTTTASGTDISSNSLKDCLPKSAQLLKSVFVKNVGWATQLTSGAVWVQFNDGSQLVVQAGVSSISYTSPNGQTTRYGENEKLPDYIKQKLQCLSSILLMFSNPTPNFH
Data set [16] concerns the target Serine/threonine-protein kinase PAK 1 (Homo sapiens) (UniProt Q13153). As to the kind of experiment: Inhibition of PAK1 at 16 uM by luciferase fragment complementation assay.
Data set [17] has as its target Serine/threonine-protein kinase pim-1 (Homo sapiens) (UniProt P11309). As to the kind of experiment: Inhibition of PIM1 at 16 uM by luciferase fragment complementation assay.
The target of data set [18] is Platelet-derived growth factor receptor beta (Homo sapiens) (UniProt P09619). As to the kind of experiment: Inhibition of PDGFRB at 16 uM by luciferase fragment complementation assay.
Platelet-derived growth factor receptor beta (Homo sapiens), sequence (P09619 whole entry, the tested form may be a part): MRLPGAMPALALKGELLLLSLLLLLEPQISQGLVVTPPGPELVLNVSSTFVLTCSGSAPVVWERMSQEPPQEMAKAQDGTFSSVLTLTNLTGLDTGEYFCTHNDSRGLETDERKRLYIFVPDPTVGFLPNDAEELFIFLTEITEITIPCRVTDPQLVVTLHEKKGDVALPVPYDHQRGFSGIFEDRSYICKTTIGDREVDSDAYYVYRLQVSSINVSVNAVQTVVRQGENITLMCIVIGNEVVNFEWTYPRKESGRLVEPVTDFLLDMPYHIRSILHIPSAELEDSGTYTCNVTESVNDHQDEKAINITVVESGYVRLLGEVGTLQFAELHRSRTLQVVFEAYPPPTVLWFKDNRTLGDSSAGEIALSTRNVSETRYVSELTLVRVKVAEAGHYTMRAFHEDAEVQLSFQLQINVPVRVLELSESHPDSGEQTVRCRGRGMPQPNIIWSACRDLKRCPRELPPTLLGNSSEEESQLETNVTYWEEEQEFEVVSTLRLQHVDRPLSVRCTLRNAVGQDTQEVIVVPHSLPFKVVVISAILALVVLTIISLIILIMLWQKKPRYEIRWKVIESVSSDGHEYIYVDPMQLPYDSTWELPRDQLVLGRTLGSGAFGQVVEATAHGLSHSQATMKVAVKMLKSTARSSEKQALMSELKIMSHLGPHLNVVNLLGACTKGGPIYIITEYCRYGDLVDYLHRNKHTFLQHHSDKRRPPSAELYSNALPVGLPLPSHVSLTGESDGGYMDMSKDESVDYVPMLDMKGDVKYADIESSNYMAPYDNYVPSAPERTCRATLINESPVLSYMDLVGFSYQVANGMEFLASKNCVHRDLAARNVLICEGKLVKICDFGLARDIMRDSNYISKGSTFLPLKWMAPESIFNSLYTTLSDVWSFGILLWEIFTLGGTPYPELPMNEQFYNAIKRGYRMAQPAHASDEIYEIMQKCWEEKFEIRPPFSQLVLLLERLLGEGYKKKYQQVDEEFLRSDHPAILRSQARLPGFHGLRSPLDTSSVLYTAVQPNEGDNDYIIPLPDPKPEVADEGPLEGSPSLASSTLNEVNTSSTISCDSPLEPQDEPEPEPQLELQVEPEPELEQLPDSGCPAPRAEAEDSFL
In data set [19] the target is Mitogen-activated protein kinase 1 (Homo sapiens) (UniProt P28482). As to the kind of experiment: Inhibition of […] at 16 uM by luciferase fragment complementation assay.
Data set [20] has as its target Discoidin domain-containing receptor 2 (Homo sapiens) (UniProt Q16832). As to the kind of experiment: Inhibition of DDR2 at 16 uM by luciferase fragment complementation assay.

T2 sequence (O00206 whole entry): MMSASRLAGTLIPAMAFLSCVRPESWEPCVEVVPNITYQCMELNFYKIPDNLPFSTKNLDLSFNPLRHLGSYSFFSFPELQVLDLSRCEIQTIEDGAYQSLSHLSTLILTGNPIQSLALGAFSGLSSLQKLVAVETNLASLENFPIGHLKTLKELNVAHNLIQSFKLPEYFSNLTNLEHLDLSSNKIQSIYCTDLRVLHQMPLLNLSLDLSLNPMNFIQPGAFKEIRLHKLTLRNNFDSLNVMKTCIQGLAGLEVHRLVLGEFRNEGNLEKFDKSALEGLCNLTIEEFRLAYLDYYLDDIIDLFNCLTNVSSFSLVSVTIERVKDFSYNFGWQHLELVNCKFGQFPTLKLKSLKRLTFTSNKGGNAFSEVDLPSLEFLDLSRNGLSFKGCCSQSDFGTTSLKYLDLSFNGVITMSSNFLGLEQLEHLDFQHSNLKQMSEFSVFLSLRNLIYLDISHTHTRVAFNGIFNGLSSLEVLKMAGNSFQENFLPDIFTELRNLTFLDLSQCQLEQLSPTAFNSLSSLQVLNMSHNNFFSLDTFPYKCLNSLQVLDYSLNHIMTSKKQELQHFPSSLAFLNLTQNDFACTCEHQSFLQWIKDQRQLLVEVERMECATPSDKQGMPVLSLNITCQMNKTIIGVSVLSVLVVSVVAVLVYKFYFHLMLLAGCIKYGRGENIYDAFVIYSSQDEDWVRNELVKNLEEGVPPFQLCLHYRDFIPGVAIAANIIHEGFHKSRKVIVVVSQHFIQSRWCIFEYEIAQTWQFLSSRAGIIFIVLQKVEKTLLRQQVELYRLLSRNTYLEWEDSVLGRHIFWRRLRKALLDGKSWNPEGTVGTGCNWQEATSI
Serine/threonine-protein kinase pim-1 (Homo sapiens), sequence (P11309 whole entry, looked up, the tested form may be a part): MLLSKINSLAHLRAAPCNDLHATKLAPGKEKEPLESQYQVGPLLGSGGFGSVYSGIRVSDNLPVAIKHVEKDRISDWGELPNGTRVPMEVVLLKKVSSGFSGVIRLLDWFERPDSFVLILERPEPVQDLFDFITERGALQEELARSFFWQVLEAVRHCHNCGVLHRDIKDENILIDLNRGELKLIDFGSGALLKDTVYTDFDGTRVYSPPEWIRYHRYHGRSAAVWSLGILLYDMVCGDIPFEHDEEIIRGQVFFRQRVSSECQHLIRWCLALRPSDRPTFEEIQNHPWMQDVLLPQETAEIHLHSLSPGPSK
Hepatocyte growth factor receptor (Homo sapiens), sequence (P08581 whole entry, the tested form may be a part): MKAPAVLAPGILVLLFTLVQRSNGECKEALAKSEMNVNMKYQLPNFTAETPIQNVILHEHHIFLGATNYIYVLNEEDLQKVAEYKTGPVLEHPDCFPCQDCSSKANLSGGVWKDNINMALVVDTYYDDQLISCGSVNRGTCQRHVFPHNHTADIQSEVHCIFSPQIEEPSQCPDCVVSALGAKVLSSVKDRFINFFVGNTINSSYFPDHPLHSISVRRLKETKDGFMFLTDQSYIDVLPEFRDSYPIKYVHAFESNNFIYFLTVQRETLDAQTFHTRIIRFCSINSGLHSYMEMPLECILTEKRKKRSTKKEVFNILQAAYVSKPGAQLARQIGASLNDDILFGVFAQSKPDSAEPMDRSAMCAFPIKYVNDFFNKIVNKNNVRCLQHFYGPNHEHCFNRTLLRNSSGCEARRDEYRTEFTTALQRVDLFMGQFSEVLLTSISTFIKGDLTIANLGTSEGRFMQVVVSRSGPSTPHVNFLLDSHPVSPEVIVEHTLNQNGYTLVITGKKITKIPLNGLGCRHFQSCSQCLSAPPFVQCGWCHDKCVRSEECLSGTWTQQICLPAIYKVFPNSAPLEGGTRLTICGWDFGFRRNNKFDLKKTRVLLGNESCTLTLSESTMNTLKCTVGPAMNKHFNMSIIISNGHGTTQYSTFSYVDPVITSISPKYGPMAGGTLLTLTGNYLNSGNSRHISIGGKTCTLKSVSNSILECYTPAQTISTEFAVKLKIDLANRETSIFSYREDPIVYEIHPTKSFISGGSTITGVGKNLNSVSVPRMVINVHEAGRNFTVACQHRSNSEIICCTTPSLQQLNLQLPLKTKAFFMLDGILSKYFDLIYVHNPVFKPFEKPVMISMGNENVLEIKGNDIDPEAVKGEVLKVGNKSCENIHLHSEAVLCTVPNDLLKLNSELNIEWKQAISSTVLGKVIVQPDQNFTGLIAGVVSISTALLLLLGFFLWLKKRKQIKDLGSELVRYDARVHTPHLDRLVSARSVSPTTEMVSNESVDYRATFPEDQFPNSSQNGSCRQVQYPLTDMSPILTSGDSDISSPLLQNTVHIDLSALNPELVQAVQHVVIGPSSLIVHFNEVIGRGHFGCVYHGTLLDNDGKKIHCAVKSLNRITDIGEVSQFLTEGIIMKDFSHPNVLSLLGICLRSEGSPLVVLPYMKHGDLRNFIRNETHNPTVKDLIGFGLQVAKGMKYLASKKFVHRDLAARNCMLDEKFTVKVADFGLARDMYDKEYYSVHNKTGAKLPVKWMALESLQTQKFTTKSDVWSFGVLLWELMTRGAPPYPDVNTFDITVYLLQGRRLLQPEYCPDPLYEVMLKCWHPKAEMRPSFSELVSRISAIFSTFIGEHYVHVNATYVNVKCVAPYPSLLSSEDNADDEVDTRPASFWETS

For `Cc1nn(Cc2ccccc2Cl)c(C)c1CN(C)C[C@H](O)COc1ccc(Cl)cc1`, the Activity entry in the data set with Blood is listed as “Non-toxic”. Besides, on Toll-like receptor 4 [1], the IC50 was 15.6 µM.
`CCOc1ccc(OC[C@H](O)CN(C)Cc2c(C)nn(Cc3ccccc3Cl)c2C)cc1`: the Activity result in the data set with Blood is given as “Non-toxic”. Further, at Toll-like receptor 4 [1], the IC50 amounted to 24.8 µM.
On to `CCOc1ccc(OC[C@@H](O)CN(C)Cc2c(C)nn(Cc3ccccc3Cl)c2C)cc1`, for which, in the data set on Blood, the Activity result is listed as “Non-toxic”. In addition, the IC50 on Toll-like receptor 4 [1] was determined as 24.3 µM.
For the molecule `Cc1nn(Cc2ccccc2Cl)c(C)c1CN(C)C[C@@H](O)COc1ccc(Cl)cc1`, in the data set with Blood, the Activity entry was “Non-toxic”. The IC50 at Toll-like receptor 4 [1] is 15.5 µM.
With `Cc1nn(Cc2ccccc2)c(C)c1CN(C)CC(O)COc1ccccc1` (racemic), the Activity entry in the data set with Blood was “Non-toxic”. Besides, the inhibition entry at Toll-like receptor 4 [2], on Toll-like receptor 4 [7] and on Toll-like receptor 4 [8] was “Dose-dependent effect” throughout. In addition, the inhibition entry at Toll-like receptor 4 [3], on Toll-like receptor 4 [4] and on Toll-like receptor 4 [5] was “Active” each time. Also, the IC50 on Toll-like receptor 4 [1] was greater than 100 µM. The inhibition entry at Toll-like receptor 4 [6] is “inactive”.
On to `Cc1nn(Cc2ccccc2Cl)c(C)c1CN(C)CC(O)COc1ccccc1` (racemic), for which the Activity result in the data set with Blood is “Non-toxic”. In addition, on Toll-like receptor 4 [1], the IC50 was found to be 64.3 µM.
The matching figures for `COCCc1ccc(OCC(O)CN(C)Cc2c(C)nn(Cc3ccccc3Cl)c2C)cc1` (racemic): “Non-toxic” and 57.3 µM.
The matching figures for `COc1ccccc1OCC(O)CN(C)Cc1c(C)nn(Cc2ccccc2Cl)c1C` (racemic): “Non-toxic” and 92.5 µM.
In the case of `CCOc1ccc(OCC(O)CN(C)Cc2c(C)nn(Cc3ccccc3)c2C)cc1` (racemic), the Activity entry in the data set on Blood was “Non-toxic”. In addition, on Toll-like receptor 4 [1], the IC50 was found to be 51.8 µM.
The matching figures for `CCOc1ccc(OCC(O)CN(C)Cc2c(C)nn(Cc3ccccc3C)c2C)cc1` (racemic): “Non-toxic” and 47.7 µM.
For `CCOc1ccc(OCC(O)CN(C)Cc2c(C)nn(Cc3ccccc3OC)c2C)cc1` (racemic), in that order: “Non-toxic” and greater than 100 µM.
Turning to `CCOc1ccc(OCC(O)CN(C)Cc2c(C)nn(Cc3ccc(OC)cc3)c2C)cc1` (racemic), in the data set on Blood, the Activity result is listed as “Non-toxic”. Further, on Toll-like receptor 4 [1], the IC50 is 67.6 µM.
The matching figures for `CCOc1ccc(OCC(O)CN(C)Cc2c(C)nn(Cc3ccccc3F)c2C)cc1` (racemic): “Non-toxic” and 47.7 µM.
For `CCOc1ccc(OCC(CN(C)Cc2c(C)nn(Cc3ccccc3Cl)c2C)OC)cc1` (racemic), the IC50 at Toll-like receptor 4 [1] turned out to be 19.8 µM.
`CCOc1ccc(OCC(O)CN(C)Cc2c(C)nn(Cc3cccc(Cl)c3)c2C)cc1` (racemic): the Activity result in the data set on Blood is reported as “Non-toxic”. Further, on Toll-like receptor 4 [1], the 50% inhibitory concentration (IC50) came to 16.5 µM.
For `CCOc1ccc(OCC(O)CN(C)Cc2c(C)nn(Cc3ccc(Cl)c(Cl)c3)c2C)cc1` (racemic), in that order: “Non-toxic” and 21.8 µM.
For the molecule `C=Cc1ccccc1Cn1nc(C)c(CN(C)CC(O)COc2ccc(OCC)cc2)c1C` (racemic), the Activity entry in the data set with Blood was “Non-toxic”. On Toll-like receptor 4 [1], the IC50 was found to be 24.7 µM.
The matching figures for `CCOc1ccc(OCC(O)CN(C)Cc2c(C)nn(Cc3ccccc3C(F)(F)F)c2C)cc1` (racemic): “Non-toxic” and 32.1 µM.
For `C=CCOc1ccc(OCC(O)CN(C)Cc2c(C)nn(Cc3ccccc3C=C)c2C)cc1` (racemic), the Activity result in the data set on Blood is given as “Non-toxic”. Moreover, the IC50 on Toll-like receptor 4 [1] amounted to 23.1 µM.
As to `C=CCOc1ccc(OCC(O)CN(C)Cc2c(C)nn(Cc3ccccc3Cl)c2C)cc1` (racemic), the Activity entry in the data set with Blood was “Non-toxic”. Moreover, the IC50 at Toll-like receptor 4 [1] worked out at 44.6 µM.
On to `Cc1nn(Cc2ccccc2Cl)c(C)c1CN(C)CC(O)COc1ccc(Cl)cc1` (racemic), for which the inhibition in data set [9], in data set [10], in [11], in [12], in data set [13] and in data set [14] was no more than 27% in each case. Further, the inhibition in [15], in [16], in data set [17], in data set [18], in [19] and in [20] was no more than 27% throughout. Further, the Activity entry with Blood was “Non-toxic”. In addition, the IC50 on Toll-like receptor 4 [1] is 16.1 µM.
With `Cc1nn(Cc2ccccc2Cl)c(C)c1CN(C)CC(O)COc1ccc(Cl)c(Cl)c1` (racemic), the Activity entry in the data set on Blood is recorded as “Non-toxic”. In addition, the IC50 at Toll-like receptor 4 [1] worked out at 20.1 µM.
With `C=Cc1ccccc1Cn1nc(C)c(CN(C)CC(O)COc2ccc(Cl)cc2)c1C` (racemic), the Activity result in the data set with Blood is given as “Non-toxic”. The IC50 at Toll-like receptor 4 [1] was 23.2 µM.
Consider `Cc1nn(Cc2ccccc2C(F)(F)F)c(C)c1CN(C)CC(O)COc1ccc(C(F)(F)F)cc1` (racemic), for which, in the data set on Blood, the Activity entry is listed as “Non-toxic”. Moreover, the IC50 at Toll-like receptor 4 [1] was determined as 27.3 µM.
For `Cc1nn(Cc2ccccc2Cl)c(C)c1CN(C)CC(O)COc1ccc(C(F)(F)F)cc1` (racemic), in the data set with Blood, the Activity result is on record as “Non-toxic”. Besides, the IC50 on Toll-like receptor 4 [1] came to 23.7 µM.
For `Cc1nn(Cc2ccccc2Cl)c(C)c1CN(C)CC(O)COc1ccc(C#N)cc1` (racemic), in that order: “Non-toxic” and 52.7 µM.
